Most compounds without a hit are left out; they make up all but 2.1% or so of the library.
LMP1 NFkB inh: Epstein-Barr LMP1 NF-kappaB reporter inhibition. AID 504558. LMP1-induced NF-kappaB luciferase reporter cells, luminescence. actives 0.69% (n = 350,000). inhibition, % at 12.5 µM; in the data active = inhibition above about 41%;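 note: 0% = neutral control wells and 100% = reference inhibitor control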
FN deposition inh: fibronectin deposition inhibition; inhibition, % at 12.6 µM; AH1F fibroblasts, Alexa488-fibronectin deposition fluorescence, overnight; actives 0.086% (n = 350,000);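 active = mean inhibition across replicates of 30% or more, regardless of how many single replicates reach that level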;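 note: positive control wells lacked labelled fibronectin entirely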
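Test system: AH1F fibroblast monolayer depositing Alexa488-labelled fibronectin into matrix. Input: 10000 cells per well. Technique: fluorescence, ex 485 nm, em 525 nm. Buffer or medium: DMEM plus 2% serum, read in PBS. Timing: 1 h cell adhesion before compound, then overnight fibronectin incubation. Compound: single dose, pinned. Read-out basis: inhibition from reduced deposited-fibronectin fluorescence.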
PAX8 inh HTS: inhibitors of PAX8 transcriptional activity in RMG-I cells | AID 652154 | inhibition, % at 12.6 µM | RMG-I TPO-luciferase reporter, SteadyGlo, 24 h | actives 1.2% (n = 360,000);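 active = mean replicate inhibition at least 60% with every replicate also reaching 60%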;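 note: luciferase light reporting Pax8 driven TPO promoter activity; plate controls were median of neutral control wells for no effect and mitoxantrone controls for full effect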
aSyn 5UTR inh: 5' untranslated region of α-synuclein, MLPCN primary screen; actives 0.82% (n = 300,000); inhibition, % (tested at 7.5 µM); alpha-synuclein 5'UTR reporter, inhibitor activity; in the data active = inhibition above about 60%;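 note: H4 neuroglioblastoma cells stably carrying SNCA 5'UTR luciferase fusion; 0% = DMSO wells and 100% = positive control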
EWS-Fli block: inhibitors of EWS/Fli oncoprotein transcriptional activity; A673 NR0B1-luciferase reporter, viability-normalised; inhibition, % at 12.6 µM; actives 0.67% (n = 350,000); AID 651661;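 active = mean inhibition of at least 50% after viability correction, with every replicate also passing that limit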;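 note: firefly luciferase signal divided by Alamar Blue viability fluorescence both relative to DMSO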
Shn3 3UTR inh: inhibitors of Schnurri-3 3'UTR reporter in osteoblasts; actives 0.52% (n = 360,000); AID 588674; Clone20 osteoblast Shn3 3'UTR firefly luciferase, 24 h; inhibition, % at 12.5 µM;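 active = mean inhibition of at least 75% with every replicate also reaching 75%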;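 note: 0% = median of neutral control wells and 100% = pilot-screen positive control compound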
Starred values were filed as active, the others as inactive; ? = inconclusive; · = no result shown; ! = not active in a repeat.

SMILES	LMP1 NFkB inh	FN deposition inh	PAX8 inh HTS	aSyn 5UTR inh	EWS-Fli block	Shn3 3UTR inh
COc1ccc(NC(=O)N(CCN2CCCC2)Cc2cc3cc(OC)c(OC)cc3[nH]c2=O)cc1	43.7*	·	·	-7.5	·	2.5
COc1ccc(C/C(N)=N/OC(=O)Cc2ccc(OC)c(OC)c2)cc1	-5.0	·	·	1.1	9.3	0.4
COc1ccc(C#Cc2ccc3c(c2)O[C@@H](CN(C)C(=O)c2ccccn2)[C@H](C)CN([C@@H](C)CO)S3(=O)=O)cc1	·	·	65.5*	·	3.3	·
CCC1CSC(Nc2ccc(C(=O)/C=C/c3ccc(Br)cc3)cc2)=N1 (stereo unspecified)	4.3	4.4	-6.3	-18.6	-7.3	35.8
C[C@@H]1CCCCO[C@@H](CN(C)Cc2ccc3c(c2)OCO3)[C@@H](C)CN([C@H](C)CO)C(=O)c2cc(NS(=O)(=O)c3ccc(Cl)cc3)ccc2O1	·	-10.5	-17.2	·	-0.9	·
O=C(C[C@H]1CC[C@H](NC(=O)Nc2ccccc2F)[C@H](CO)O1)NCc1ccccc1	·	·	-14.3	·	4.7	·
CCN(c1nc(N)c(C(=O)N=C(N)N)nc1Cl)C(C)C	3.9	0.2	107.2*	-9.4	13.5	15.1
C[C@@H]1CN([C@H](C)CO)C(=O)c2cc(NS(C)(=O)=O)ccc2O[C@H]1CN(C)Cc1ccc(C(=O)Nc2ccccc2N)cc1	·	·	·	·	1.2	·
CCn1cnc2scc(-c3ccccc3)c2c1=O	-4.1	3.9	-8.4	8.4	·	17.4
CCNC(=S)Nc1sc2c(c1C#N)CCC(C)C2 (stereo unspecified)	59.4*	13.0	-2.2	10.5	3.7	-8.1
CCOc1cc(CNc2ccc(N3CCOCC3)cc2)cc(Br)c1OCC	5.5	·	·	11.7	·	4.7
O=C(Nc1cccc(F)c1)N1CC(=O)N2[C@@H](CO)[C@H](c3ccc(C#CC4CC4)cc3)[C@@H]2C1	·	·	·	·	-10.4	·
C[C@@H]1CN([C@@H](C)CO)S(=O)(=O)c2ccc(-c3cccnc3)cc2O[C@@H]1CN(C)C(=O)C1CC1	·	·	·	·	-12.9	·
C[C@H](CO)N1C[C@H](C)[C@@H](CN(C)S(=O)(=O)c2ccc(Cl)cc2)Oc2ccc(NC(=O)Cc3cn(C)c4ccccc34)cc2C1=O	·	·	9.6	·	9.4	·
C[C@@H]1CCCCO[C@@H](CN(C)Cc2ccncc2)[C@H](C)CN([C@@H](C)CO)C(=O)c2cc(NS(=O)(=O)c3cn(C)cn3)ccc2O1	·	·	7.4	·	1.9	·
COc1ccc2nc(C)cc(Nc3ccc(C)cc3)c2c1	0.7	4.9	-4.7	26.5	-17.1	8.3
COc1ccc(NC(=O)CC2C(=O)N(c3ccccc3)C(=O)N2CCc2cccs2)cc1 (stereo unspecified)	4.7	2.1	68.1*	-9.3	-0.4	-13.5
CCCC(=O)NC(c1ccc(N(C)C)cc1)c1ccc2cccnc2c1O (stereo unspecified)	46.7*	16.3	94.5*	61.5	36.1	91.1*
COc1ccc([Si](C)(C)[C@H]2[C@H](CCO)O[C@@]3(C(=O)N4c5c(cc(OC)cc53)C(C)=CC4(C)C)[C@@H]2C)cc1	·	·	102.2*	·	12.2	·
c1ccc(-c2noc(-c3ccncc3)n2)nc1	6.4	·	·	-61.6	·	-48.8
C[C@H](CO)N1C[C@H](C)[C@@H](CN(C)S(C)(=O)=O)Oc2c(NC(=O)Cc3ccccc3)cccc2C1=O	0.9	30.5*	-11.3	·	2.2	1.2
O=C(Cc1ccccc1)N1CC[C@@H]2[C@@H](CO)Nc3ccc(-c4ccccc4)cc3[C@@H]21	·	-1.6	5.4	·	5.5	·
O=C(CCc1nc(-c2ccccc2)no1)NCC1CCCO1 (stereo unspecified)	74.2*	·	·	-14.0	·	-12.2
O=C(C[C@@H]1C=C[C@@H](NC(=O)Cc2ccccn2)[C@H](CO)O1)NCCCN1CCOCC1	·	9.8	12.0	·	-1.5	·
COc1ccc(Nc2oc(COc3ccc(OC)cc3)nc2C#N)cc1	32.9	-1.5	-5.4	77.9*	·	16.7
SMILES	LMP1 NFkB inh	FN deposition inh	PAX8 inh HTS	aSyn 5UTR inh	EWS-Fli block	Shn3 3UTR inh
COc1ccc(-n2nnnc2-c2cnc(N3CCCC3)nc2C(F)(F)F)cc1	27.6	-11.2	·	0.5	·	87.5*
CCCNC(=O)N1CC2(CN(S(=O)(=O)CC)C2)c2c(n(C)c3cc(OC)ccc23)[C@@H]1CO	·	·	0.7	·	5.5	·
C[C@@H]1CN([C@@H](C)CO)C(=O)c2cccc(NS(=O)(=O)c3ccccc3)c2O[C@@H]1CN(C)S(C)(=O)=O	·	-0.6	·	·	-6.5	·
COC(=O)c1cc(C(=O)c2ccc(C(C)(C)C)cc2)c[nH]1	-26.2	42.9*	-76.3	-37.4	-94.8	7.5
Cc1ccc2nc(-c3ccc(O)c(O)c3)cn2c1	2.9	12.7	12.7	22.4	1.4	90.1*
O=C(O)C[C@@H]1C[C@@H]2c3cc(NC(=O)c4ccc5c(c4)OCO5)ccc3O[C@@H]2[C@H](CO)O1	·	5.4	-4.2	·	1.6	·
O=C(C[C@@H]1CC[C@H]2[C@@H](COC[C@H](O)CN2S(=O)(=O)c2ccccc2)O1)NCc1ccc(-c2ccccc2)cc1	·	-13.5	-1.1	·	19.7	·
Cc1ccc(-n2nc3c(=O)n(CC(=O)NCCc4cccs4)nc(C)c3c2C)cc1	13.3	-7.4	37.1	42.8	·	23.9
C[C@@H]1CN([C@@H](C)CO)C(=O)Cc2cc(NC(=O)Nc3ccc4c(c3)OCO4)ccc2O[C@H]1CN(C)C(=O)NC1CCCCC1	·	5.4	-21.4	·	-16.1	·
COc1ccc(S(=O)(=O)N(C)C[C@@H]2OCCCC[C@@H](C)Oc3ccc(NS(=O)(=O)c4cn(C)cn4)cc3C(=O)N([C@H](C)CO)C[C@H]2C)cc1	·	-9.7	-9.6	·	·	·
COc1ccc2cc1Oc1ccc(cc1)CC1c3c(cc(OC)c4c3Oc3cc5c(cc3O4)CCNC5C2)CCN1C (stereo unspecified)	-32.2	·	·	114.2*	·	54.2
CCO[C@H]1OC(C(=O)N2CCCC2)=C[C@@H](c2ccc(C(F)(F)F)cc2)[C@@H]1CCCO	·	·	-9.7	·	-7.2	·
Cc1nn2c(-c3ccncc3)ccnc2c1Cl	0.9	13.2	1.3	10.9	-1.5	9.7
S=C(Nc1cccnc1)Nc1cccc2cnccc12	3.8	-4.6	8.7	66.0*	2.7	-14.3
O=C(c1ccc(F)cc1)N1C[C@@H]2N[C@H](C1)C2c1ccc(-c2cncnc2)cc1 (stereo partly specified)	·	-7.3	3.8	·	-5.0	·
CCOc1cc(/C=C/C(=O)Nc2ccc(C(=O)NCCN(CC)CC)cc2)ccc1OCC(C)C	-18.7	23.8	78.3*	?	54.5*	37.1
C=C1C(=O)O[C@H]2C1CC[C@@](C)(O)C13C=CC(C)(C21)C1(C3)C(=O)O[C@@H]2C3C(C)=CCC3[C@](C)(O)C[C@H](OC(C)=O)C21 (stereo partly specified)	-4.3	-7.0	86.7*	-29.0	-10.8	-17.9
C[C@H]1CN([C@@H](C)CO)C(=O)Cc2cc(NC(=O)Nc3ccc4c(c3)OCO4)ccc2O[C@H]1CN(C)S(=O)(=O)c1ccc(F)cc1	·	-0.3	·	·	52.9*	·
O=C(c1noc2c1CSc1ccccc1-2)N1CCN(c2ccc(Cl)cc2)CC1	68.3*	-9.8	8.8	17.5	·	-3.2
CCN(CC)CCNC(=O)c1ccc2c(c1NCCO)C(=O)c1ccccc1C2=O	·	2.9	69.0*	95.6*	-24.9	25.4
C[C@@H]1CN([C@H](C)CO)C(=O)Cc2cc(NS(=O)(=O)c3cn(C)cn3)ccc2O[C@H]1CN(C)CC1CCCCC1	·	·	-11.1	·	-3.0	·
COc1ccc(-c2cn3nc4c(nc3n2)CCCC4)cc1	62.3*	·	·	·	·	-15.8
O=C(c1ccc(F)cc1)N1CC(=O)N2[C@H](CO)[C@@H](c3ccc(C#Cc4ccc(F)cc4)cc3)[C@@H]2C1	·	·	51.9	·	11.6	·
COc1ccc(/C=C2\COc3ccccc3C2=O)c(OC)c1	-13.1	9.1	-34.5	-139.8	-87.7	-26.5

Screening data (PubChem BioAssay)
